ChEMBL document CHEMBL3046066, “Synthesis of new fluorinated Tebufenpyrad analogs with acaricidal activity through regioselective pyrazole formation” (2008)
Activity calls are given as the source filed them. The calls are words filed in the database; no cut-off is given here.

Key:
Tetranychus urticae [1] = experiment: Acaricidal activity against Tetranychus urticae (two-spotted spider mite) assessed as fertility inhibition at 0.16 g/L measured after 4 days; format: functional; conditions: 96 h
Method in brief: (§1)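 Each compound was applied as a solution, with active-principle concentration in the assay of 5 g/L (preliminary screen) or 0.16 g/L. Adulticide effect (% adult mortality) and fertility inhibition (%) were scored 24 h, 4 days and 6 days after application.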

Tetranychus urticae [2] = experiment: Acaricidal activity against Tetranychus urticae (two-spotted spider mite) assessed as mortality at 5 g/L measured after 6 days; format: functional; conditions: 144 h; method in brief: as §1
Tetranychus urticae [3] = experiment: Acaricidal activity against Tetranychus urticae (two-spotted spider mite) assessed as mortality at 0.16 g/L measured after 24 hr; format: functional; method in brief: as §1
Tetranychus urticae [4] = experiment: Acaricidal activity against Tetranychus urticae (two-spotted spider mite) assessed as mortality at 0.16 g/L measured after 4 days; format: functional; conditions: 96 h; method in brief: as §1
Tetranychus urticae [5] = experiment: Acaricidal activity against Tetranychus urticae (two-spotted spider mite) assessed as fertility inhibition at 5 g/L measured after 4 days; format: functional; conditions: 96 h; method in brief: as §1
Tetranychus urticae [6] = experiment: Acaricidal activity against Tetranychus urticae (two-spotted spider mite) assessed as fertility inhibition at 5 g/L measured after 6 days; format: functional; conditions: 144 h; method in brief: as §1
Tetranychus urticae [7] = experiment: Acaricidal activity against Tetranychus urticae (two-spotted spider mite) assessed as mortality at 0.16 g/L measured after 6 days; format: functional; conditions: 144 h; method in brief: as §1
Tetranychus urticae [8] = experiment: Acaricidal activity against Tetranychus urticae (two-spotted spider mite) assessed as fertility inhibition at 5 g/L measured after 24 hr; format: functional; method in brief: as §1
Tetranychus urticae [9] = experiment: Acaricidal activity against Tetranychus urticae (two-spotted spider mite) assessed as mortality at 1.5 g/L measured first 4 days; format: functional, organism-based
Method in brief: (§2)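 Solutions at 1.50, 0.67 and 0.16 g/L were applied for a lower-concentration follow-up to the 5 g/L screen. Adult mortality (%) was scored over time after application, including within the first 24 h.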

Tetranychus urticae [10] = experiment: Acaricidal activity against Tetranychus urticae (two-spotted spider mite) assessed as mortality at 5 g/L measured after 4 days; format: functional; conditions: 96 h; method in brief: as §1
Tetranychus urticae [11] = experiment: Acaricidal activity against Tetranychus urticae (two-spotted spider mite) assessed as fertility inhibition at 0.16 g/L measured after 24 hr; format: functional; method in brief: as §1
Tetranychus urticae [12] = experiment: Acaricidal activity against Tetranychus urticae (two-spotted spider mite) assessed as mortality at 5 g/L measured after 24 hr; format: functional; method in brief: as §1
Tetranychus urticae [13] = experiment: Acaricidal activity against Tetranychus urticae (two-spotted spider mite) assessed as fertility inhibition at 0.16 g/L measured after 6 days; format: functional; conditions: 144 h; method in brief: as §1
Tetranychus urticae [14] = experiment: Acaricidal activity against Tetranychus urticae (two-spotted spider mite) assessed as mortality at 1.5 g/L measured within 24 hr; format: functional; method in brief: as §2
Tetranychus urticae [15] = experiment: Acaricidal activity against Tetranychus urticae (two-spotted spider mite) assessed as mortality at 0.67 g/L measured within 24 hr; format: functional; method in brief: as §2

Row | SMILES | inhibition at 160 µg/mL (Tetranychus urticae [1]) [%] | mortality at 5000 µg/mL (Tetranychus urticae [2]) [%] | mortality at 160 µg/mL (Tetranychus urticae [3]) [%] | mortality at 160 µg/mL (Tetranychus urticae [4]) [%] | inhibition at 5000 µg/mL (Tetranychus urticae [5]) [%] | inhibition at 5000 µg/mL (Tetranychus urticae [6]) [%] | mortality at 160 µg/mL (Tetranychus urticae [7]) [%] | inhibition at 5000 µg/mL (Tetranychus urticae [8]) [%] | Activity (Tetranychus urticae [9]) | mortality at 5000 µg/mL (Tetranychus urticae [10]) [%] | inhibition at 160 µg/mL (Tetranychus urticae [11]) [%] | mortality at 5000 µg/mL (Tetranychus urticae [12]) [%] | inhibition at 160 µg/mL (Tetranychus urticae [13]) [%] | mortality at 1500 µg/mL (Tetranychus urticae [14]) [%] | mortality at 670 µg/mL (Tetranychus urticae [15]) [%]
1 | CC(F)c1nn(C)c(C(=O)NCc2ccc(C(C)(C)C)cc2)c1Cl (stereo not given) | 95 | 100 | 48 | 44 | 100 | 100 | 66 | 100 | Active | 75 | 95 | 70 | 96 | – | –
2 | Cn1nc(CC(F)F)c(Cl)c1C(=O)NCc1ccc(C(C)(C)C)cc1 | 100 | 100 | 80 | 71 | 100 | 100 | 75 | 100 | Active | 100 | 100 | 100 | 100 | 100 | –
3 | Cn1nc(CC(F)(F)F)c(Cl)c1C(=O)NCc1ccc(C(C)(C)C)cc1 | – | 70 | – | – | 98 | 98 | – | 97 | – | 30 | – | 25 | – | – | –
4 | Cn1nc(C(F)C(F)(F)F)c(Cl)c1C(=O)NCc1ccc(C(C)(C)C)cc1 (stereo not given) | – | 60 | – | – | 60 | 65 | – | 53 | – | 10 | – | 10 | – | – | –
5 | CCc1nn(C)c(C(=O)NCc2ccc(C(C)(C)C)cc2)c1Cl [TEBUFENPYRAD] | 100 | 100 | 92 | 100 | 100 | 100 | 100 | 100 | – | 100 | 84 | 100 | 100 | – | –
6 | Cn1nc(CC(F)F)cc1C(=O)NCc1ccc(C(C)(C)C)cc1 | 100 | 100 | 59 | 14 | 100 | 100 | 10 | 100 | – | 100 | 96 | 100 | 98 | – | –
7 | Cn1nc(CCF)c(Cl)c1C(=O)NCc1ccc(C(C)(C)C)cc1 | 100 | 100 | 96 | 100 | 100 | 100 | 100 | 100 | Active | 100 | 100 | 100 | 100 | 100 | 96
8 | CC(F)c1cc(C(=O)NCc2ccc(C(C)(C)C)cc2)n(C)n1 (stereo not given) | 91 | 80 | 16 | 10 | 96 | 100 | 10 | 100 | – | 70 | 68 | 70 | 94 | – | –
